# Data as given in ChEMBL document CHEMBL4152367, “Discovery of a Potent Thiazolidine Free Fatty Acid Receptor 2 Agonist with Favorable Pharmacokinetic Properties” (J Med Chem, 2018).
# Test: Volume of distribution in Balb/c mouse at 5 mg/kg, iv by HPLC-MS/MS analysis
# Assay type: ADME, organism-based
# Conditions: in vivo
# Method in brief: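 Balb/c mice dosed at 5 mg/kg iv or 10 mg/kg po. Plasma concentrations over time used to derive t1/2, AUC0–∞, Vd and total clearance (iv), and tmax, Cmax, AUC0–∞ and oral bioavailability (po).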
smiles,measurement,value
Cc1noc(C)c1-c1ccc(C(=O)N2[C@@H](c3ccccc3Cl)SC[C@H]2C(=O)O)cc1,Vd,4.05 L/kg
